Assay results reported in ChEMBL document CHEMBL1123502, “Synthesis of [[(naphthalenylmethoxy)- and [[(quinolinylmethoxy)phenyl]amino]oxoalkanoic acid esters. A novel series of leukotriene D4 antagonists and 5-lipoxygenase inhibitors” (J Med Chem, 1986).

Tests used:
[1] = system: Cavia porcellus; assay: Compound was evaluated in vivo for the percent inhibition of LTD4-induced bronchospasm in guinea pig at dose of 50 mg/kg id; type: functional; conditions: route intraduodenal
Summary of the method: (§1)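 Male guinea pigs (350-600 g) were anesthetized with pentobarbital sodium (50 mg/kg ip), cannulated and artificially ventilated, and spontaneous respiration arrested with pentobarbital (15 mg/kg iv). Indomethacin (10 mg/kg iv) was given 9 min before challenge. Drug was given id (or as noted) 10 min before iv LTD4 (0.3-1 μg/kg); controls received saline. Overflow volume at 1, 3 and 5 min was taken as % of maximal bronchoconstriction and converted to % inhibition versus control.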

[2] = target: T1, Polyunsaturated fatty acid 5-lipoxygenase (Rattus norvegicus) (UniProt P12527); assay: In vitro inhibition of rat polymorphonuclear leukocyte (PMN) 5-Lipoxygenase at 100 uM
T1 sequence (whole entry): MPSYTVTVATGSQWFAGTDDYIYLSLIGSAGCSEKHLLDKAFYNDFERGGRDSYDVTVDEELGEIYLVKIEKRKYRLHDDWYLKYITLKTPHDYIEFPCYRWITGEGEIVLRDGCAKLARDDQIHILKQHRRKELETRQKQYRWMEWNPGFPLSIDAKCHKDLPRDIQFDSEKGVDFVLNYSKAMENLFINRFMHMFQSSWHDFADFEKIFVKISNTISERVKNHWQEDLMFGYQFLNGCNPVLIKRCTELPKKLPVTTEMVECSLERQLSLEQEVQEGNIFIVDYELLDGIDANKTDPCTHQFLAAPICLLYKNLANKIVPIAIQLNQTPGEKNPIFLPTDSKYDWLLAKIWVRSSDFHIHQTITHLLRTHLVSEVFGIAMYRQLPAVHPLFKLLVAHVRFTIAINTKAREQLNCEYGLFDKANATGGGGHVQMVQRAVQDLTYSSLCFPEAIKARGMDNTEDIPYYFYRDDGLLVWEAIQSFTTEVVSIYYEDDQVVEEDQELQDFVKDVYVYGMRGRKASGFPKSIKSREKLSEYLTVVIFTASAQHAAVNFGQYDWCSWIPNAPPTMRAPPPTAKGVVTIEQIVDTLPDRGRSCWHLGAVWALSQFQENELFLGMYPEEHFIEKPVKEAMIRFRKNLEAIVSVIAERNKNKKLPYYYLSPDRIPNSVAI

[3] = target: T2, Polyunsaturated fatty acid 5-lipoxygenase (Rattus norvegicus, UniProt P12527); assay: Inhibition of rat polymorphonuclear leukocyte (PMN) 5-Lipoxygenase in vitro
T2 sequence (P12527 whole entry): T1 sequence (whole entry)
Summary of the method: (§2)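 Peritoneal PMNs came from female Wistar rats 24 h after ip 6% glycogen. Cells at 2×10^7/mL in HBSS with Ca2+/Mg2+ and 10 mM L-cysteine were preincubated with drug or vehicle for 10 min at 37 °C. The reaction was stopped with ice-cold water and acidified to pH 3.5, and LO and CO products were ether-extracted. IC50 per metabolite came from nonlinear regression.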

[4] = target: T3, Cyclooxygenase (Rattus norvegicus, UniProt P35355+Q63921); assay: In vitro inhibition of rat polymorphonuclear leukocyte (PMN) Prostaglandin G/H synthase; type: protein assay; summary of the method: as §2
T3 sequence (P35355 whole entry): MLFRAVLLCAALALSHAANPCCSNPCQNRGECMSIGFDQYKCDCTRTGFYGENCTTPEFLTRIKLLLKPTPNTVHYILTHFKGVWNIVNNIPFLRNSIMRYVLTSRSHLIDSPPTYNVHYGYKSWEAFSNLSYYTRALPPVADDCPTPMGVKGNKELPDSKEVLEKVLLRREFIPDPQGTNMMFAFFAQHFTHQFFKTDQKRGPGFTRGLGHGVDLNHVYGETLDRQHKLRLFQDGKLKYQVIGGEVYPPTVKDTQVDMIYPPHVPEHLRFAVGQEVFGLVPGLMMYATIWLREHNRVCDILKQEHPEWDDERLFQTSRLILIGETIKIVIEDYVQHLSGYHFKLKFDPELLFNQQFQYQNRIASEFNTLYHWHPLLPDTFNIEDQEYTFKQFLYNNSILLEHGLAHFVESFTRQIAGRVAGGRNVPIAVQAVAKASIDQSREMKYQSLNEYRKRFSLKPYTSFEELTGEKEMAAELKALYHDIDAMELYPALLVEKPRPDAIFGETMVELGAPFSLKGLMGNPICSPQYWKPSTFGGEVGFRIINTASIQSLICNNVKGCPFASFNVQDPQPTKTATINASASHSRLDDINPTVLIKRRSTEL
T3 sequence (Q63921 whole entry): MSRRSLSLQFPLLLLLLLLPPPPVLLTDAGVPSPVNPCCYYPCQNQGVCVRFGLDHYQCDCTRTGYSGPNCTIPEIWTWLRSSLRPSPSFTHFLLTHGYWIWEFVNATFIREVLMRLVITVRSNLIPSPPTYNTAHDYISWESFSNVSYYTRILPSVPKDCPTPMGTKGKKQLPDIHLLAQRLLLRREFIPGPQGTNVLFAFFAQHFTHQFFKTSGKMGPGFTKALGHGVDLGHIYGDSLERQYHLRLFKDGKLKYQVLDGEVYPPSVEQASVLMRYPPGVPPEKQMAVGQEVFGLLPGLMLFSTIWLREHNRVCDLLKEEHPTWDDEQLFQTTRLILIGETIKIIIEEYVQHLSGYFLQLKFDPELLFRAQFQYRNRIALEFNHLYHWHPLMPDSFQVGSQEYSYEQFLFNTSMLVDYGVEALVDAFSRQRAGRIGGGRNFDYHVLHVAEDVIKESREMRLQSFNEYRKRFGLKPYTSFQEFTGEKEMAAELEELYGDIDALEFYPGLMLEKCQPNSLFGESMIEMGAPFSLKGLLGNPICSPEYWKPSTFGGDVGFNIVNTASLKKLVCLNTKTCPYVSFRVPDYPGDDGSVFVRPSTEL

[5] = system: Cavia porcellus; assay: Compound was evaluated in vivo for the percent inhibition of Ovalbumin-induced (OA) bronchospasm in guinea pig at dose of 50 mg/kg id; type: functional; conditions: route intraduodenal
Summary of the method: (§3)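 Male Hartley guinea pigs (350-600 g) were sensitized with ovalbumin (5 mg ip plus 5 mg sc) and used 3-5 weeks later. They were anesthetized with pentobarbital, ventilated, and given indomethacin (10 mg/kg iv, 9 min before challenge) and chlorpheniramine (1.0 mg/kg iv, 1 min later). Drug was given id (or as noted) 10 min before 1% aerosolized ovalbumin; controls received saline. Overflow volume at 1, 3 and 5 min was taken as % of maximal bronchoconstriction and converted to % inhibition.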

[6] = system: Cavia porcellus; assay: Compound was evaluated in vivo for the percent inhibition of Ovalbumin-induced (OA) bronchospasm in guinea pig at dose of 100 mg/kg id; type: functional; conditions: route intraduodenal; summary of the method: as §3
[7] = In vivo inhibition of LTD4-induced bronchospasm in guinea pig at dose of 50 mg/kg; conditions: Cavia porcellus
[8] = organism: Cavia porcellus; assay: Compound was evaluated for its effect on LTD4-induced contraction of guinea pig trachea; type: functional
Summary of the method: (§4)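 Isolated guinea pig tracheal spiral strips were contracted with LTC4 or LTD4, with antagonist at 3×10^-6 M versus untreated control. Responses are expressed as percentage of the tissue's maximal response to carbachol (1 mM). Potency is given as -log of the agonist concentration (M) giving a half-maximal response. pKB = -log([B]/(dose ratio - 1)), where dose ratio = treated ED50 ÷ control ED50. Control vs treated compared by unpaired Student's t test.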

[9] = organism: Cavia porcellus; assay: Compound was evaluated for its effect on LTC4-induced contraction of guinea pig trachea. percentage of maximal response of tissue to carbachol; type: functional; summary of the method: as §4
[10] = organism: Cavia porcellus; assay: Compound was evaluated for its effect on LTD4-induced contraction of guinea pig trachea. percentage of maximal response of tissue to carbachol; type: functional; summary of the method: as §4
[11] = organism: Cavia porcellus; assay: Compound was evaluated for its effect on LTC4-induced contraction of guinea pig trachea; type: functional; summary of the method: as §4
[12] = target: Cyclooxygenase (Rattus norvegicus) (UniProt P35355+Q63921); assay: In vitro inhibition of rat polymorphonuclear leukocyte (PMN) Prostaglandin G/H synthase at 100 uM
[13] = system: Cavia porcellus; assay: Compound was evaluated in vivo for the percent inhibition of Ovalbumin-induced (OA) bronchospasm in guinea pig at dose of 10 mg/kg iv; type: functional; summary of the method: as §3
[14] = system: Cavia porcellus; assay: Compound was evaluated in vivo for the percent inhibition of LTD4-induced bronchospasm in guinea pig at dose of 10 mg/kg iv; type: functional; summary of the method: as §1
[15] = organism: Cavia porcellus; assay: Compound was evaluated for its effect on LTC4-induced contraction of guinea pig trachea; percentage of maximal response of tissue to carbachol; type: functional; summary of the method: as §4
[16] = organism: Cavia porcellus; assay: Compound was evaluated for its effect on LTD4-induced contraction of guinea pig trachea; percentage of maximal response of tissue to carbachol; type: functional; summary of the method: as §4

Structure (SMILES): COC(=O)CCC(=O)Nc1ccc(NC(=O)CCC(=O)OC)c(OCc2ccc3ccccc3n2)c1
- inhibition in vivo at 50 mg/kg [1]: 18%
- inhibition [2]: < 50%

Structure (SMILES): COC(=O)CCC(=O)N(O)c1cccc(OCc2ccc3ccccc3c2)c1
- IC50 [3]: 600 nM
- IC50 [4]: 7.4 µM
- inhibition in vivo at 50 mg/kg [5]: 18%

Structure (SMILES): COC(=O)CCC(=O)Nc1ccccc1OCc1ccc2ccccc2n1
- inhibition [2]: < 50%
- inhibition in vivo at 100 mg/kg [6]: 9%
- inhibition [7]: -6%

Structure (SMILES): CCCc1c(OCCCCc2nnn[nH]2)ccc(C(C)=O)c1O [TOMELUKAST]
- -Log ED50 [8]: 7.49
- pKB [8]: 5.63
- Max contractility [9]: 73%
- Max contractility [10]: 57%
- -Log ED50 [11]: 7.47
- pKB [11]: 5.74

Structure (SMILES): COC(=O)CCC(=O)N(O)c1cccc(COc2ccc3ccccc3c2)c1
- IC50 [3]: 860 nM
- IC50 [4]: 6.1 µM
- inhibition [7]: 5%

Structure (SMILES): COC(=O)CCC(=O)Nc1cccc(OCc2ccc3ccccc3c2)c1
- IC50 [3]: 3200 nM
- inhibition [12]: < 50%
- inhibition in vivo at 10 mg/kg [13]: 10%
- inhibition in vivo at 10 mg/kg [14]: 54%

Structure (SMILES): COC(=O)CCC(=O)N(O)c1cccc(OCc2ccc3ccccc3n2)c1
- -Log ED50 [8]: 7.79
- pKB [8]: 5.33
- IC50 [3]: 1400 nM
- Max contractility [15]: 77%
- IC50 [4]: 40 µM
- inhibition in vivo at 50 mg/kg [5]: 76%
- inhibition [7]: 97%
- -Log ED50 [11]: 7.5
- pKB [11]: 5.35
- Max contractility [16]: 63%
